Source: ChEMBL document CHEMBL1151195, “New isoprenylated flavones, artochamins A--E, and cytotoxic principles from Artocarpus chama” (2004)
≈ marks a conversion by molar mass, not a printed value.

What was measured:
PC-3 = test: Cytotoxicity against human PC3 cells; format: functional; conditions: read-out: ED50 (the source's name)
Summary of the method: (§1)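 Growth inhibition in cultured human tumor cell lines. Compound stocks were made in DMSO and held at -70 °C, then diluted into culture medium to a final DMSO level of ≤1% (v/v).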

A549 = test: Cytotoxicity against human A549 cells; format: functional; conditions: read-out: ED50 (the source's name); summary of the method: as §1
1A9 = test: Cytotoxicity against human 1A9 cells; format: functional; conditions: read-out: ED50 (the source's name); summary of the method: as §1
KB = test: Cytotoxicity against human KB cells; format: functional; conditions: read-out: ED50 (the source's name); summary of the method: as §1
[1] = Cytotoxicity against human U87MG cells; format: functional, U-87MG ATCC; conditions: U-87 MG, read-out: ED50 (the source's name); summary of the method: as §1
MDA-MB-231 = test: Cytotoxicity against human MDA-MB-231 cells; format: functional; conditions: read-out: ED50 (the source's name); summary of the method: as §1
[2] = Cytotoxicity against human KBVIN cells; format: functional; conditions: read-out: ED50 (the source's name); summary of the method: as §1
MCF7 = test: Cytotoxicity against human MCF7 cells; format: functional; conditions: read-out: ED50 (the source's name); summary of the method: as §1
CAKI-1 = test: Cytotoxicity against human Caki1 cells; format: functional; conditions: read-out: ED50 (the source's name); summary of the method: as §1
SK-MEL-2 = test: Cytotoxicity against human SK-MEL-2 cells; format: functional; conditions: read-out: ED50 (the source's name); summary of the method: as §1
HCT-8 = test: Cytotoxicity against human HCT8 cells; format: functional; conditions: read-out: ED50 (the source's name); summary of the method: as §1

`CC1(C)C=Cc2c(cc(O)c3c(=O)cc(-c4ccc(O)c(O)c4)oc23)O1` [ARTOCHAMIN C] showed an EC50 (PC-3) of 4.2 µg/mL (≈ 11.9 µM), an EC50 (A549) of 3 µg/mL (≈ 8.51 µM) and an EC50 (1A9) of 2 µg/mL (≈ 5.68 µM). For the same compound, the EC50 (KB) was 3.4 µg/mL (≈ 9.65 µM), the EC50 [1] was 7.2 µg/mL (≈ 20.4 µM) and the EC50 (MDA-MB-231) was 6.2 µg/mL (≈ 17.6 µM). The EC50 [2] was 3.4 µg/mL (≈ 9.65 µM), the EC50 (MCF7) was 2.2 µg/mL (≈ 6.24 µM) and the EC50 (CAKI-1) was 5.3 µg/mL (≈ 15 µM). It also gave an EC50 (SK-MEL-2) of 2.3 µg/mL (≈ 6.53 µM) and an EC50 (HCT-8) of 2.3 µg/mL (≈ 6.53 µM).
With `COc1cc2oc(-c3ccc(O)cc3O)c(CC=C(C)C)c(=O)c2c(O)c1/C=C/C(C)C` [ARTOCARPIN] the EC50 (PC-3) was 4.1 µg/mL (≈ 9.39 µM), the EC50 (A549) was 3.3 µg/mL (≈ 7.56 µM) and the EC50 (1A9) was 3.4 µg/mL (≈ 7.79 µM). The EC50 (KB) was 3.2 µg/mL (≈ 7.33 µM), the EC50 [1] was 3.7 µg/mL (≈ 8.48 µM) and the EC50 (MDA-MB-231) was 3.8 µg/mL (≈ 8.71 µM). It also gave an EC50 [2] of 3.6 µg/mL (≈ 8.25 µM), an EC50 (MCF7) of 3.3 µg/mL (≈ 7.56 µM) and an EC50 (CAKI-1) of 4.9 µg/mL (≈ 11.2 µM). It also gave an EC50 (SK-MEL-2) of 5.4 µg/mL (≈ 12.4 µM) and an EC50 (HCT-8) of 3.8 µg/mL (≈ 8.71 µM).
For `CC(C)=CCc1c(-c2cc(O)c(O)cc2O)oc2c3c(cc(O)c2c1=O)OC(C)(C)C=C3` [ARTONIN E], the EC50 (PC-3) was 6.9 µg/mL (≈ 15.8 µM), the EC50 (A549) was 8.5 µg/mL (≈ 19.5 µM) and the EC50 (1A9) was < 1.25 µg/mL. It also gave an EC50 (KB) of 6.5 µg/mL (≈ 14.9 µM), an EC50 [1] of 6.4 µg/mL (≈ 14.7 µM) and an EC50 (MDA-MB-231) of 3 µg/mL (≈ 6.87 µM). For the same compound, the EC50 [2] was > 10 µg/mL, the EC50 (MCF7) was 2.2 µg/mL (≈ 5.04 µM) and the EC50 (CAKI-1) was 9.7 µg/mL (≈ 22.2 µM). It also gave an EC50 (SK-MEL-2) of 4.3 µg/mL (≈ 9.85 µM) and an EC50 (HCT-8) of 3.3 µg/mL (≈ 7.56 µM).
In the case of `CC1(C)C=Cc2c(cc(O)c3c(=O)c4c(oc23)-c2c(O)cc(O)c3c2C(C4)C(C)(C)O3)O1` (centres undefined) [CYCLOARTOBILOXANTHONE], the EC50 (A549) is reported as 7.2 µg/mL (≈ 16.6 µM) and the EC50 (MCF7) is reported as 7.7 µg/mL (≈ 17.7 µM).
Compound `COc1ccc2c(c1)OC(C=C(C)C)c1c-2oc2cc(O)c(/C=C/C(C)C)c(O)c2c1=O` (centres undefined) [CYCLOARTOCARPIN A] has an EC50 (A549) of 6.6 µg/mL (≈ 15.2 µM) and an EC50 (MCF7) of 6 µg/mL (≈ 13.8 µM).
In the case of `CC(C)=CCc1c2c(c(O)c3c(=O)c4c(oc13)-c1c(O)cc(O)c3c1C(C4)C(C)(C)O3)C=CC(C)(C)O2` (centres undefined) [ARTONIN A], the EC50 (A549) is reported as 6.1 µg/mL (≈ 12.1 µM) and the EC50 (MCF7) is reported as 6.7 µg/mL (≈ 13.3 µM).
